From ChEMBL document CHEMBL1157717, “Design, synthesis and biological evaluation of 6-(benzyloxy)-4-methylquinolin-2(1H)-one derivatives as PDE3 inhibitors” (Bioorg Med Chem, 2010) come the findings set out here.

The target of experiment [1] is T1, cGMP-inhibited 3',5'-cyclic phosphodiesterase 3B (Homo sapiens, UniProt Q13370). Nature of the experiment: Inhibition of human PDE3B by fluorescence microplate reader. An outline of the steps: (§1)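 IMAP fluorescence-polarization PDE assay: 1 ng PDE3A or PDE3B, 100 nM FAM-cAMP in IMAP reaction buffer, 60 min at room temperature. Binding reagent (1:600) added for a further 60 min at room temperature. Read at ex 485/em 528 nm, in duplicate. % activity is normalised to the no-enzyme and maximum-FP values. IC50 comes from a sigmoidal fit over 0.01–100 μM.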
Target sequence in this assay (Q13370 whole entry): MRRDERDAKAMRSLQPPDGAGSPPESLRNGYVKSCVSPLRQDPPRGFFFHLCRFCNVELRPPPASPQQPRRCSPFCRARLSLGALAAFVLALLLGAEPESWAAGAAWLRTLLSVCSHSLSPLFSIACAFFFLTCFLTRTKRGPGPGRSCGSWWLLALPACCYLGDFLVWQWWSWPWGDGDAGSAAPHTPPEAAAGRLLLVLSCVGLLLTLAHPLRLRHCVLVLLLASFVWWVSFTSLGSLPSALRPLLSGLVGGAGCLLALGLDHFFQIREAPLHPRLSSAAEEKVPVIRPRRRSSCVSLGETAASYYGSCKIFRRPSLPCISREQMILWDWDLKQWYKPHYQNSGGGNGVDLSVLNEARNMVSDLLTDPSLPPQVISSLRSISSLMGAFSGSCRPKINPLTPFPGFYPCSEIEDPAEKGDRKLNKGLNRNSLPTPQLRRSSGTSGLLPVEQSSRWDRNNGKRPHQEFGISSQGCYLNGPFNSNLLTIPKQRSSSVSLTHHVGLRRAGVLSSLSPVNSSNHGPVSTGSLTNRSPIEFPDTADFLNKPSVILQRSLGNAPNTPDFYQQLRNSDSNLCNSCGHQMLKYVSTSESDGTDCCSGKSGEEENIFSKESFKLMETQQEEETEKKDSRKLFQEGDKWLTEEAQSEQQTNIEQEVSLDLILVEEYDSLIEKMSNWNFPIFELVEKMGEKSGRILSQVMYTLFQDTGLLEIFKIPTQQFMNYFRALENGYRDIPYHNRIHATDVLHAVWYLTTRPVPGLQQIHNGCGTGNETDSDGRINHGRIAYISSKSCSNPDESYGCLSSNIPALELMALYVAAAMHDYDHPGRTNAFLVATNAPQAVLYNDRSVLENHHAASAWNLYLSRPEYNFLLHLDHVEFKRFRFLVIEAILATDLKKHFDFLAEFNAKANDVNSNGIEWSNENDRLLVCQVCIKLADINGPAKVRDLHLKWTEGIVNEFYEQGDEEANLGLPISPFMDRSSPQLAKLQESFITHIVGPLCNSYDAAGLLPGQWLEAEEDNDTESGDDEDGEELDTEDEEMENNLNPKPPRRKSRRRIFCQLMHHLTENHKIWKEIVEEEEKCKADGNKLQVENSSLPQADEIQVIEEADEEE

Experiment [2] concerns the target T2, cGMP-inhibited 3',5'-cyclic phosphodiesterase 3A (Homo sapiens, UniProt Q14432). Nature of the experiment: Inhibition of human PDE3A by fluorescence microplate reader. Put shortly:
as §1

Experiment [3] is described as follows: Positive inotropic activity in isolated reserpine-treated Wistar rat whole atrium assessed as heart rate at 10 uM (Rvb=100+/-2%). The class given is functional, Cardiac atrium. An outline of the steps: (§2)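 Male Wistar rats (250–350 g) received reserpine 5 mg/kg ip 24 h before thiopental anaesthesia. Whole atria were mounted in Krebs–Henseleit gassed with 95% O2/5% CO2, 35–37 °C, pH 7.35–7.45, under about 0.5 g resting tension with 40–50 min equilibration. Only tyramine (1.5 μM)-unresponsive preparations were used. Compounds were added cumulatively (1–100 μM), with isometric force and rate recorded. Values are mean ± SEM, six atria.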

Experiment [4] is described as follows: Positive inotropic activity in isolated reserpine-treated Wistar rat whole atrium assessed as contraction at 10 uM (Rvb=100+/-3%). It is filed as functional, Cardiac atrium. An outline of the steps: as §2
In experiment [5] the target is T1, cGMP-inhibited 3',5'-cyclic phosphodiesterase 3B. The experiment is described as follows: Ratio of IC50 for vesnarinone to IC50 for drug against human PDE3B by fluorescence microplate reader.
Target sequence in this assay (Q13370 whole entry, looked up): as the sequence (Q13370 whole entry) above
Experiment [6] is described as follows: Positive inotropic activity in isolated reserpine-treated Wistar rat whole atrium assessed as contraction at 100 uM (Rvb=100+/-3%). The class given is functional, Cardiac atrium. An outline of the steps: as §2
For experiment [7], the target named is T2, cGMP-inhibited 3',5'-cyclic phosphodiesterase 3A. The experiment is described as follows: Ratio of IC50 for vesnarinone to IC50 for drug against human PDE3A by fluorescence microplate reader.
Experiment [8] can be described thus: Positive inotropic activity in isolated reserpine-treated Wistar rat whole atrium assessed as contraction at 1 uM (Rvb=100+/-3%). The class given is functional, Cardiac atrium. Put shortly:
as §2

Experiment [9] in a line: Positive inotropic activity in isolated reserpine-treated Wistar rat whole atrium assessed as heart rate at 100 uM (Rvb=100+/-2%). The class given is functional, Cardiac atrium. Put shortly:
as §2

Experiment [10] deals with T2, cGMP-inhibited 3',5'-cyclic phosphodiesterase 3A. Nature of the experiment: Ratio of IC50 for vesnarinone to IC50 for drug against human PDE3A by fluorescence microplate reader.
The target of experiment [11] is T1, cGMP-inhibited 3',5'-cyclic phosphodiesterase 3B. Nature of the experiment: Ratio of IC50 for vesnarinone to IC50 for drug against human PDE3B by fluorescence microplate reader.
Target sequence in this assay (Q13370 whole entry, looked up): as the sequence (Q13370 whole entry) above
Experiment [12] is described as follows: Positive inotropic activity in isolated reserpine-treated Wistar rat whole atrium assessed as heart rate at 100 uM (Rvb=100+/-3%). It is filed as functional, Cardiac atrium. An outline of the steps: as §2
Experiment [13] can be described thus: Positive inotropic activity in isolated reserpine-treated Wistar rat whole atrium assessed as heart rate at 1 uM (Rvb=100+/-3%). It is filed as functional, Cardiac atrium. Put shortly:
as §2

The nature of experiment [14]: Positive inotropic activity in isolated reserpine-treated Wistar rat whole atrium assessed as heart rate at 10 uM (Rvb=100+/-3%). It is filed as functional, Cardiac atrium. Put shortly:
as §2

Experiment [15] is described as follows: Positive inotropic activity in isolated reserpine-treated Wistar rat whole atrium assessed as contraction at 10 uM (Rvb=100+/-4%). It is filed as functional, Cardiac atrium. An outline of the steps:
as §2

Experiment [16] is described as follows: Positive inotropic activity in isolated reserpine-treated Wistar rat whole atrium assessed as contraction at 100 uM (Rvb=100+/-4%). The class given is functional, Cardiac atrium. An outline of the steps: as §2
Experiment [17] can be described thus: Positive inotropic activity in isolated reserpine-treated Wistar rat whole atrium assessed as contraction at 1 uM (Rvb=100+/-4%). It is filed as functional, Cardiac atrium. Put shortly: as §2

T2 sequence (Q14432 whole entry): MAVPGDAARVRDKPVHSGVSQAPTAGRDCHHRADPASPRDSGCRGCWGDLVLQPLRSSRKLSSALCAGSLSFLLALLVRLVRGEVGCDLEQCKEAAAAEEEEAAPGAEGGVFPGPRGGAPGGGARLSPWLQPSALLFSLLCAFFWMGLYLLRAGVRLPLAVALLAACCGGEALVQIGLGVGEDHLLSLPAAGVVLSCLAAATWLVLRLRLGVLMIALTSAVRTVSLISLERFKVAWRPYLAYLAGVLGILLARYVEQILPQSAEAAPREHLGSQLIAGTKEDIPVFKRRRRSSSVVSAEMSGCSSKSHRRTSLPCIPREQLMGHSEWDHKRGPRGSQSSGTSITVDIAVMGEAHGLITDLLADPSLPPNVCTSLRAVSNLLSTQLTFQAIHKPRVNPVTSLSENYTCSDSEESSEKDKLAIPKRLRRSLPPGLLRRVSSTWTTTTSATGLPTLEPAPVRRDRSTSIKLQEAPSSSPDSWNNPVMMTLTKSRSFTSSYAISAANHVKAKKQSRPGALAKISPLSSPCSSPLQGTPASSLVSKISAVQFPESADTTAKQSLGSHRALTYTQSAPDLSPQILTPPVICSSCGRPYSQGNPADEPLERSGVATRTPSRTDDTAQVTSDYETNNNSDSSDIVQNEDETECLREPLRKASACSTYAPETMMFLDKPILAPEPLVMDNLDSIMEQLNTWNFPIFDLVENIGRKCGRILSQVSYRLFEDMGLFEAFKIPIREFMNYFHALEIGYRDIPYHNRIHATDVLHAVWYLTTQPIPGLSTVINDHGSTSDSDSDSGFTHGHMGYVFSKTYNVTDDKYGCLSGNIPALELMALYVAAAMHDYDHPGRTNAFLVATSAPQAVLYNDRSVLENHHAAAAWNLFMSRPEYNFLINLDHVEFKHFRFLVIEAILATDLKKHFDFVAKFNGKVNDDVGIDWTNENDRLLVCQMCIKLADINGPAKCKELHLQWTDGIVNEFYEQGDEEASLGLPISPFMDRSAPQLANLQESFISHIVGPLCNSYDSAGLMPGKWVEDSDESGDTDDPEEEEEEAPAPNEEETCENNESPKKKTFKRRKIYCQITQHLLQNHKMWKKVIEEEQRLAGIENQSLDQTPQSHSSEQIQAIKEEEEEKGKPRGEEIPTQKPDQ

As usually defined, the IC50 is the point on the concentration scale where inhibition reaches its midpoint. Consider `Cc1cc(=O)[nH]c2ccc(OCc3cccc(C(=O)N4CCOCC4)c3)cc12`, for which the IC50 came to 1540 nM in experiment [1] and 1340 nM in experiment [2].

Regarding `Cc1cc(=O)[nH]c2ccc(OCc3cccc(C(=O)N4CCCC4)c3)cc12`, the IC50 stood at 1200 nM in [1] and 640 nM in experiment [2].

With `Cc1cc(=O)[nH]c2ccc(OCc3cccc(C(=O)N4CCN(CCO)CC4)c3)cc12`, the values for the IC50 in experiment [1] and in experiment [2] were 2800 nM and 1650 nM, respectively.

Turning to `CCN1CCN(C(=O)c2cccc(COc3ccc4[nH]c(=O)cc(C)c4c3)c2)CC1`, the Activity in experiment [3] came out at 108%; in [4], 123%; in experiment [6], 146%; in [8], 101%; in experiment [9], 116%. For the same compound, the Ratio IC50 turned out to be 8 in experiment [5] and 25 in experiment [7]. Also, the IC50 in [1] is 1930 nM; in experiment [2] it was 1440 nM.

As to `Cc1cc(=O)[nH]c2ccc(OCc3cccc(C(=O)N4CCCCC4)c3)cc12`, the IC50 in [1] came out at 1730 nM; in experiment [2] it was 660 nM.

Consider `Cc1cc(=O)[nH]c2ccc(OCc3cccc(C(=O)N4CCN(C)CC4)c3)cc12`, for which the values for the Ratio IC50 in experiment [10] and in experiment [11] were 6 and 4, respectively. Also, the figures for the IC50 in experiment [1] and in [2] were 3510 nM and 1760 nM, respectively.

On to `Cc1cc(=O)[nH]c2ccc(OCc3cccc(C(=O)N4CCC(C(=O)O)CC4)c3)cc12`, for which the IC50 in [1] turned out to be 1280 nM; in [2], 840 nM.

As to `Cc1cc(=O)[nH]c2ccc(OCc3cccc(C(=O)N4CCC(C)CC4)c3)cc12`, the IC50 in experiment [1] amounted to 1610 nM; in [2], 430 nM.

Regarding `COc1ccc(C(=O)N2CCN(c3ccc4c(c3)CCC(=O)N4)CC2)cc1OC` [VESNARINONE], the Activity in [12] was determined as 114%; in [13], 103%; in [14], 109%; in [15], 121%; in experiment [16] it was 141%; in [17], 102%. The IC50 in experiment [1] amounted to 13200 nM; in experiment [2], 10700 nM.

Regarding `Cc1cc(=O)[nH]c2ccc(OCc3cccc(C(=O)N4CCC(O)CC4)c3)cc12`, the IC50 in [1] was found to be 910 nM; in experiment [2], 1350 nM.

As to `Cc1cc(=O)[nH]c2ccc(OCc3cccc(C(=O)N4CCC(=O)CC4)c3)cc12`, the figures for the IC50 in experiment [1] and in experiment [2] were 1140 nM and 1260 nM, respectively.
